# Measured values published in ChEMBL document CHEMBL3286267, “Discovery of MK-4409, a Novel Oxazole FAAH Inhibitor for the Treatment of Inflammatory and Neuropathic Pain” (ACS Med Chem Lett, 2014).
# The source made the active and inactive calls. The rule behind the calls is not given here.
# Tests used:
# [1] = Bioavailability in rat at 1 mg/kg, iv and 1 to 2 mg/kg, po; assay type: ADME, organism-based; details: in vivo
# Method in brief: (§1)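 Rat PK given 1 mg/kg iv in DMSO/PEG400/H2O 20/60/20 and 2 mg/kg po in either Imwitor/Tween 1/1 or PEG400/Tween80/H2O 40/10/50. Half-life, clearance, volume of distribution, dose-normalized AUC (AUCN) and oral bioavailability were derived.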
# [2] = target: T1, Fatty-acid amide hydrolase 1 (Rattus norvegicus, UniProt P97612); assay: Inhibition of rat FAAH lysate using AMCAA as substrate by fluorescence assay
# T1 sequence (P97612 whole entry): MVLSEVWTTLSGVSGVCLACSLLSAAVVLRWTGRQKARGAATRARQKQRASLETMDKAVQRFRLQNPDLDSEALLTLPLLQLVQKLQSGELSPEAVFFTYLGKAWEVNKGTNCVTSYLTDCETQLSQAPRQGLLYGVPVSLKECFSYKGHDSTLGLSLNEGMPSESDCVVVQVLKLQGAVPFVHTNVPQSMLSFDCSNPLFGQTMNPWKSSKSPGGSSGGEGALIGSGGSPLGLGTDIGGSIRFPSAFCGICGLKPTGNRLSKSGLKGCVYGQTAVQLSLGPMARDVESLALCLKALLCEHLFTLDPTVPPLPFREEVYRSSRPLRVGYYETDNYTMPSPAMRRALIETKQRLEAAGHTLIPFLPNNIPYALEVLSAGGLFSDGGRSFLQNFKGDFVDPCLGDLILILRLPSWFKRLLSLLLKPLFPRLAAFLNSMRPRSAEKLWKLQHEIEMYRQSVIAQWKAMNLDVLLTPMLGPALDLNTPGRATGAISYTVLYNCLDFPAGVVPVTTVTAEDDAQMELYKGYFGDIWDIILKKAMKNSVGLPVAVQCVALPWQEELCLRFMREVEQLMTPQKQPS
# Method in brief: (§2)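 In vitro assays, with values reported as the average of at least three duplicates.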
# [3] = target: Voltage-gated inwardly rectifying potassium channel KCNH2 (Homo sapiens, UniProt Q12809); assay: Displacement of [35S]MK-499 from human ERG
# Voltage-gated inwardly rectifying potassium channel KCNH2, sequence (Q12809 whole entry): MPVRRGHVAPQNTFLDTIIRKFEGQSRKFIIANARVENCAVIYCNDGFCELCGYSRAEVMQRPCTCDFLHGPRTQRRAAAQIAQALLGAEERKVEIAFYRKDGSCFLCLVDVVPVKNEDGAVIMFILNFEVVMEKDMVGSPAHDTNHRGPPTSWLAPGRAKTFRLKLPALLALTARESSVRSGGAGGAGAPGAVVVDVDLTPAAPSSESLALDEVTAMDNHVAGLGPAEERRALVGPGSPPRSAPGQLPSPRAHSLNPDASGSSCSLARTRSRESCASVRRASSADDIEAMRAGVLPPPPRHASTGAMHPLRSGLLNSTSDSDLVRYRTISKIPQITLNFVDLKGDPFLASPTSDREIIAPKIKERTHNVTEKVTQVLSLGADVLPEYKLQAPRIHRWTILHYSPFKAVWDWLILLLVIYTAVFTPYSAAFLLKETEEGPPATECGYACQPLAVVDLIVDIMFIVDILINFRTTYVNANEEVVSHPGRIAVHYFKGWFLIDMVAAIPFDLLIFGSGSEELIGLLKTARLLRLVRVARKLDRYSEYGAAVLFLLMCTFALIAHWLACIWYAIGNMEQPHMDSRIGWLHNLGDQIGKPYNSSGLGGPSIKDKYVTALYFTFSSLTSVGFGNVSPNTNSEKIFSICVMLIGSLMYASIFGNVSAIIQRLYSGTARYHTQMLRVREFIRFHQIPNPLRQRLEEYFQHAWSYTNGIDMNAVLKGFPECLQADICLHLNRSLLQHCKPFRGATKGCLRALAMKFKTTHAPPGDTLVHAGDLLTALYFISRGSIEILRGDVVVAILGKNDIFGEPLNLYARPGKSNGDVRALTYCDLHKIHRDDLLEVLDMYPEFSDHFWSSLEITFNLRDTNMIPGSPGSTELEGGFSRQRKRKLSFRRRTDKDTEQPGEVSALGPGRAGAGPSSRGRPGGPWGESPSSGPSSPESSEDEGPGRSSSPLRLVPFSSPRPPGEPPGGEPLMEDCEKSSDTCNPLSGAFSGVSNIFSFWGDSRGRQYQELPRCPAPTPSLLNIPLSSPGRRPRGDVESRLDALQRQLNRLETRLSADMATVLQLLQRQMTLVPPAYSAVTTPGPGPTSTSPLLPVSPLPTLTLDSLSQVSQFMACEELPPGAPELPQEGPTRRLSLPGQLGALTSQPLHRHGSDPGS
# Method in brief: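 hERG K+ channel binding assay measuring displacement of the radiolabelled channel blocker [35S]MK-499. Values are averages of at least three duplicates.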
# [4] = Inhibition of human vesicular monoamine transporter; method in brief: as §2
# Rattus norvegicus [5] = assay: Dose normalized AUC in rat at 1 mg/kg, iv and 1 to 2 mg/kg, po; assay type: ADME, organism-based; details: in vivo; method in brief: as §1
# [6] = Half life in rat at 1 mg/kg, iv and 1 to 2 mg/kg, po; assay type: ADME, organism-based; details: in vivo; method in brief: as §1
# [7] = Solubility in fasted state simulated intestinal fluid; assay type: ADME
# [8] = Clearance in rat at 1 mg/kg, iv and 1 to 2 mg/kg, po; assay type: ADME, organism-based; details: in vivo; method in brief: as §1
# [9] = Volume of distribution at steady state in rat at 1 mg/kg, iv and 1 to 2 mg/kg, po; assay type: ADME, organism-based; details: in vivo, read-out: Vdss; method in brief: as §1
# Rattus norvegicus [10] = assay: Analgesic activity in Sprague-Dawley rat complete Freund's adjuvant-induced inflammatory pain model assessed as reversal of mechanical allodynia at 30 mg/kg, po single dose measured after 1 hr; assay type: functional
# Method in brief: (§3)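 Inflammatory pain induced in rats by intraplantar injection of complete Freund's adjuvant into the hind paw. Mechanical allodynia was assessed at 1 and 3 h after a single oral dose. For each rat, percent reversal = (postdose – predose)/(preinjury – predose), averaged over n = 6.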
# Rattus norvegicus [11] = assay: Analgesic activity in Sprague-Dawley rat complete Freund's adjuvant-induced inflammatory pain model assessed as reversal of mechanical allodynia at 10 mg/kg, po single dose measured after 1 hr; assay type: functional; method in brief: as §3
# [12] = target: T2, Fatty-acid amide hydrolase 1 (Homo sapiens, UniProt O00519); assay: Inhibition of human FAAH lysate using AMCAA as substrate by fluorescence assay; method in brief: as §2
# T2 sequence (O00519 whole entry): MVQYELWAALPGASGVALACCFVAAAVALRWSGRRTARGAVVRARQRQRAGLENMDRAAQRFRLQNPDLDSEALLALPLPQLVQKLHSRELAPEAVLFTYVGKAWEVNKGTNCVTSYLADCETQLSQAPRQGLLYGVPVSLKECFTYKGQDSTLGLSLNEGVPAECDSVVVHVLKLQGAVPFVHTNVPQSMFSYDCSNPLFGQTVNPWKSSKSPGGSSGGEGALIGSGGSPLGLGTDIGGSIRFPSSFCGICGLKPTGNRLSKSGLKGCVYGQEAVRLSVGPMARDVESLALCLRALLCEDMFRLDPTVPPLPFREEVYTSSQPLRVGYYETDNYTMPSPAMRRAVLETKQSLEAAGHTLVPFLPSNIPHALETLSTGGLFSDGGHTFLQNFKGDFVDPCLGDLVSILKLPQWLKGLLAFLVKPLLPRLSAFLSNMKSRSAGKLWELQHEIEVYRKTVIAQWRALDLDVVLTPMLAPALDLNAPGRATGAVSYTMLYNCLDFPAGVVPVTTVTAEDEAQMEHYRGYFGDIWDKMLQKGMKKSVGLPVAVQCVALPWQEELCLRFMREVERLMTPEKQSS
# Rattus norvegicus [13] = assay: Analgesic activity in Sprague-Dawley rat complete Freund's adjuvant-induced inflammatory pain model assessed as reversal of mechanical allodynia at 30 mg/kg, po single dose measured after 3 hrs; assay type: functional; method in brief: as §3
# Rattus norvegicus [14] = assay: Analgesic activity in Sprague-Dawley rat complete Freund's adjuvant-induced inflammatory pain model assessed as reversal of mechanical allodynia at 10 mg/kg, po single dose measured after 3 hrs; assay type: functional; method in brief: as §3
# Rattus norvegicus [15] = assay: Antiallodynic activity in Harlan rat spinal nerve ligation model of neuropathic pain assessed as reversal of allodynia at 21 mg/kg, po; assay type: functional, organism-based; set-up: dose 21 mg/kg
# Method in brief: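 Rat spinal nerve ligation model of neuropathic pain, scored as percent reversal of allodynia after dosing. A rota-rod test run alongside served as a counterscreen for motor impairment.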
# [16] = Half life in rat at 1 mg/kg, iv and 2 mg/kg, po; assay type: ADME, organism-based; details: in vivo; method in brief: as §1
# [17] = Plasma concentration in Sprague-Dawley rat at 30 mg/kg/day, po measured after 24 hrs on day 8; assay type: ADME, organism-based; set-up: route oral
# Method in brief: (§4)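 Chronic paradigm in the CFA inflammatory pain model in rats (intraplantar complete Freund's adjuvant in the hind paw). Daily oral dosing continued for up to 10 days, with a pan CB agonist run for comparison. Allodynia was followed over the days. Plasma exposures were sampled at 3 and 24 h after dosing at 30 mg/kg.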
# Rattus norvegicus [18] = assay: Dose normalized AUC in rat at 1 mg/kg, iv and 2 mg/kg, po; assay type: ADME, organism-based; details: in vivo; method in brief: as §1
# [19] = Fraction unbound in human plasma; assay type: ADME, cell-free
# [20] = Plasma concentration in Sprague-Dawley rat at 30 mg/kg/day, po measured after 3 hrs on day 8; assay type: ADME, organism-based; set-up: route oral; method in brief: as §4
# [21] = Fraction unbound in rhesus monkey plasma; assay type: ADME, cell-free, Macaca mulatta
# [22] = Plasma concentration in Sprague-Dawley rat at 30 mg/kg/day, po measured after 24 hrs on day 3; assay type: ADME, organism-based; set-up: route oral; method in brief: as §4
# [23] = Plasma concentration in Sprague-Dawley rat at 30 mg/kg/day, po measured after 24 hrs on day 5; assay type: ADME, organism-based; set-up: route oral; method in brief: as §4
# [24] = Plasma concentration in Sprague-Dawley rat at 30 mg/kg/day, po measured after 24 hrs on day 2; assay type: ADME, organism-based; set-up: route oral; method in brief: as §4
# [25] = Fraction unbound in rat plasma; assay type: ADME, cell-free
# [26] = Plasma concentration in Sprague-Dawley rat at 30 mg/kg/day, po measured after 24 hrs on day 9; assay type: ADME, organism-based; set-up: route oral; method in brief: as §4
# Rattus norvegicus [27] = assay: Analgesic activity in Sprague-Dawley rat complete Freund's adjuvant-induced inflammatory pain model assessed as reversal of mechanical allodynia at 30 mg/kg/day, po measured up to 10 days; assay type: functional, organism-based; method in brief: as §4
# [28] = Plasma concentration in Sprague-Dawley rat at 30 mg/kg/day, po measured after 3 hrs on day 2; assay type: ADME, organism-based; set-up: route oral; method in brief: as §4
# [29] = Plasma concentration in Sprague-Dawley rat at 30 mg/kg/day, po measured after 24 hrs on day 10; assay type: ADME, organism-based; set-up: route oral; method in brief: as §4
# [30] = Plasma concentration in Sprague-Dawley rat at 30 mg/kg/day, po measured after 3 hrs on day 3; assay type: ADME, organism-based; set-up: route oral; method in brief: as §4
# [31] = Plasma concentration in Sprague-Dawley rat at 30 mg/kg/day, po measured after 3 hrs on day 1; assay type: ADME, organism-based; set-up: route oral; method in brief: as §4
# [32] = Plasma concentration in Sprague-Dawley rat at 30 mg/kg/day, po measured after 3 hrs on day 9; assay type: ADME, organism-based; set-up: route oral; method in brief: as §4
# [33] = Volume of distribution at steady state in rat at 1 mg/kg, iv and 2 mg/kg, po; assay type: ADME, organism-based; details: in vivo, read-out: Vdss; method in brief: as §1
# Rattus norvegicus [34] = assay: Toxicity in Harlan rat assessed as motor impairment at 3 mg/kg, po by rotarod test; assay type: organism-based; set-up: dose 3 mg/kg, route oral; details: in vivo
# [35] = Plasma concentration in Sprague-Dawley rat at 30 mg/kg/day, po measured after 3 hrs on day 10; assay type: ADME, organism-based; set-up: route oral; method in brief: as §4
# Rattus norvegicus [36] = assay: Antiallodynic activity in Harlan rat spinal nerve ligation model of neuropathic pain assessed as reversal of allodynia at 3 mg/kg, po; assay type: functional
# [37] = Clearance in rat at 1 mg/kg, iv and 2 mg/kg, po; assay type: ADME, organism-based; details: in vivo; method in brief: as §1
# [38] = Fraction unbound in dog plasma; assay type: ADME, cell-free, Canis lupus familiaris
# [39] = Plasma concentration in Sprague-Dawley rat at 30 mg/kg/day, po measured after 3 hrs on day 5; assay type: ADME, organism-based; set-up: route oral; method in brief: as §4
# [40] = Bioavailability in rat at 1 mg/kg, iv and 2 mg/kg, po; assay type: ADME, organism-based; details: in vivo; method in brief: as §1
structure (smiles),measurement,setting,value
CS(=O)(=O)c1ccc(-c2nn(-c3ccc(F)cc3)cc2Sc2ccc(Cl)cc2)cc1,bioavailability,[1],100%
same,IC50,[2],6 nM
same,Ki,[3],637 nM
same,EC50,[4],363 nM
same,AUC/dose,Rattus norvegicus [5],1.06 µM·kg·h/mg
same,half-life,[6],1.79 h
same,solubility,[7],3 µg/mL
same,clearance,[8],34 mL/min/kg
same,Vd,[9],8.4 L/kg
CC(C)(O)c1cnc(-c2nn(-c3ccc(F)cc3)cc2Sc2ccc(Cl)cc2)cn1,Activity,Rattus norvegicus [10],58%
same,bioavailability,[1],96%
same,Activity,Rattus norvegicus [11],42%
same,IC50,[2],10 nM
same,IC50,[12],32 nM
same,Ki,[3],740 nM
same,EC50,[4],1160 nM
same,Activity,Rattus norvegicus [13],40%
same,AUC/dose,Rattus norvegicus [5],1.07 µM·kg·h/mg
same,half-life,[6],4.9 h
same,clearance,[8],33.8 mL/min/kg
same,Vd,[9],15.8 L/kg
same,Activity,Rattus norvegicus [14],38%
NC(=O)c1cccc(-c2cccc(OC(=O)NC3CCCCC3)c2)c1,Activity,Rattus norvegicus [15],Active
Clc1ccc(Sc2cn(-c3ccccc3)nc2-c2ccc3c(c2)OCCO3)cc1,IC50,[2],8 nM
same,IC50,[12],27 nM
same,Ki,[3],> 30000 nM
CC(C)(O)c1ccc(-c2nc(-c3ccc(F)cc3)oc2Sc2ccc(Cl)cn2)cn1,half-life,[16],4.3 h
same,concentration at 24 h,[17],7.3 µM
same,Activity,Rattus norvegicus [10],70%
same,AUC/dose,Rattus norvegicus [18],2.2 µM·kg·h/mg
same,fraction unbound,[19],0.016
same,concentration at 3 h,[20],12.2 µM
same,fraction unbound,[21],0.008
same,concentration at 24 h,[22],4.1 µM
same,Activity,Rattus norvegicus [11],49%
same,concentration at 24 h,[23],6.5 µM
same,concentration at 24 h,[24],2.1 µM
same,fraction unbound,[25],0.029
same,concentration at 24 h,[26],8.3 µM
same,IC50,[2],11 nM
same,Activity,Rattus norvegicus [27],Active
same,concentration at 3 h,[28],8 µM
same,IC50,[12],11 nM
same,Ki,[3],1250 nM
same,concentration at 24 h,[29],7.9 µM
same,concentration at 3 h,[30],11.9 µM
same,EC50,[4],> 20000 nM
same,concentration at 3 h,[31],5.4 µM
same,concentration at 3 h,[32],13.7 µM
same,Vd,[33],6.2 L/kg
same,Activity,Rattus norvegicus [34],Non-toxic
same,Activity,Rattus norvegicus [13],71%
same,concentration at 3 h,[35],14.2 µM
same,inhibition in vivo at 3 mg/kg,Rattus norvegicus [36],50%
same,clearance,[37],20 mL/min/kg
same,fraction unbound,[38],0.012
same,concentration at 3 h,[39],13.2 µM
same,bioavailability,[40],120%
same,Activity,Rattus norvegicus [14],51%
